Assay results taken from article PMC10762718 (RSC Advances, 2024).

Experiments:
Assay type in all cases: cell-based
[1] = system: MDA-MB-231 (human breast cancer) cells; assay: MTT cell viability assay, MDA-MB-231; details: for inhibition at 25 µM: MDA-MB-231; for viability at 10 µM / viability at 25 µM / viability at 50 µM: MDA-MB-231, 72 h, read-out: Cell viability (%) ±SD
Method in brief: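 MDA-MB-231 cells were grown as a monolayer in DMEM with 10% heat-inactivated FBS and 1% penicillin-streptomycin at 37 °C in humidified CO2, subcultured every third day with trypsin-EDTA, and used before passage 8. Cells were exposed 72 h to 10, 25 and 50 μM. Medium was removed, MTT added for 3 h at 37 °C, formazan dissolved in DMSO and read at 595 nm. Viability is relative to untreated control, triplicates, ±SD. IC50 comes from the viability-versus-concentration plot.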

[2] = system: MCF-7 breast cancer cells; assay: MTT cell viability assay, MCF-7; details: Homo sapiens; for inhibition at 25 µM: MCF7; for IC50: MCF7, 72 h, read-out: IC50 against MCF-7 breast cancer cells line; for viability at 1 µM / viability at 10 µM / viability at 25 µM: MCF7, read-out: Cell viability (%) ±SD
Method in brief: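 After medium removal, MTT was added for 3 h at 37 °C in CO2, formazan dissolved in DMSO and absorbance read at 595 nm. Viability is relative to untreated cells, triplicates, n = 3, ±SD. IC50 comes from plotting percent viability against concentration.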

MDA-MB-453 cells = assay: MTT cell viability assay, MDA-MB-453; details: for viability at 1 µM / viability at 10 µM / viability at 25 µM: Homo sapiens, MDA-MB-453, read-out: Cell viability (%) ±SD; for IC50 against MDA-MB-453 cells: tested at 1, 10 and 25 μM
Method in brief: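 MDA-MB-453 (HER2-positive) cells were exposed to test compound at 1, 10 and 25 μM for 72 h. After medium removal, MTT was added for 3 h at 37 °C in CO2. Formazan was dissolved in DMSO and absorbance read at 595 nm. Percent viable cells are relative to untreated control cells.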

[3] = MTT cell viability assay, normal MCF-10A cells; details: human, MCF-10A normal mammary epithelial cells
Method in brief: (§1)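 Normal mammary epithelial MCF-10A cells were exposed to test compound at 25, 50 and 100 μM for 72 h. Cells were then given MTT after medium removal, 3 h at 37 °C in CO2. Formazan was dissolved in DMSO and absorbance read at 595 nm. Viability is expressed as percent of untreated control cells.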

[4] = system: normal mammary epithelial MCF-10A cells; assay: MTT cell viability assay, normal MCF-10A cells; details: tested at 25, 50 and 100 μM
Method in brief: as §1

Structure (SMILES)	inhibition at 25 µM [1]	viability at 10 µM [1]	viability at 25 µM [1]	viability at 50 µM [1]	inhibition at 25 µM [2]	IC50 [2]	viability at 1 µM [2]	viability at 10 µM [2]	viability at 25 µM [2]	viability at 1 µM (MDA-MB-453 cells)	viability at 10 µM (MDA-MB-453 cells)	viability at 25 µM (MDA-MB-453 cells)	IC50 against MDA-MB-453 cells (MDA-MB-453 cells)	viability at 72 h, 25 µM [3]	viability at 72 h, 50 µM [3]	viability at 72 h, 100 µM [3]	growth inhibitory activity against normal breast epithelial cell (MCF-10A) [4]
CC(=O)OC[C@@H]1O[C@H](n2cc(Cn3ccc4nc(-c5ccc(F)cc5)cc(=O)n43)nn2)[C@@H](OC(C)=O)[C@H](OC(C)=O)[C@H]1OC(C)=O (stereo in doubt) [Compound 26, (2S,3S,4R,5S,6S)-2-(Acetoxymethyl)-6-(4-((5-(4-fluorophenyl)-7-oxopyrazolo[1,5-a]pyrimidin-1(7H)-yl)methyl)-1H-1,2,3-triazol-1-yl)tetrahydro-2H-pyran-3,4,5-triyl triacetate]	~50%	76.6 ± 9.76%	60 ± 8.47%	54.6 ± 5.61%	~50%	26.6 µM	80 ± 4.5%	65.8 ± 1.8%	52.8 ± 3%	87.8 ± 3.2%	84.2 ± 11.5%	66.3 ± 5.8%	did not reach up to IC50 value	87.8 ± 2.8%	85.6 ± 0.7%	82 ± 1.5%	none of these compounds did have any growth inhibitory activity
CC(=O)OC[C@@H]1O[C@H](n2cc(Cn3ccc4nc(-c5ccc(Br)cc5)cc(=O)n43)nn2)[C@@H](OC(C)=O)[C@H](OC(C)=O)[C@@H]1OC(C)=O (stereo in doubt) [Compound 33, (2S,3R,4R,5S,6S)-2-(Acetoxymethyl)-6-(4-((5-(4-bromophenyl)-7-oxopyrazolo[1,5-a]pyrimidin-1(7H)-yl)methyl)-1H-1,2,3-triazol-1-yl)tetrahydro-2H-pyran-3,4,5-triyl triacetate]	~50%	66.7 ± 8.23%	63.3 ± 6.32%	47 ± 4.91%	~50%	7.32 µM	67 ± 4.7%	35 ± 2.5%	25 ± 2.9%	88.8 ± 5.2%	78.3 ± 4.7%	67.6 ± 5.3%	did not reach up to IC50 value	99.6 ± 2.2%	87.6 ± 1.7%	81.4 ± 2.6%	none of these compounds did have any growth inhibitory activity
